≈ marks a conversion by molar mass, not a printed value. Calls of active or inactive are those of the source. The calls are words filed in the database; no cut-off is given here. Starred links: 1 amine or outer side, 2 acyl side, 3 side chain; linkers in the order of their positions; H or OH if unused. Positions of bridges follow the written chain, without caps; N, C: chain ends. Non-standard residues stand in square brackets, D forms with d. Residues, ends and D or L forms follow the SMILES beside them. X1 = CC(C)CCCCCCCCC[C@H](CC(=O)[*:1])O[*:2]; Orn = NCCC[C@H](N)C(=O)O
Experiments:
[1] = system: Mycoplasma pulmonis; assay: Ratio of MBC to MIC for Mycoplasma pulmonis MpUR1.1; type: functional, Mycoplasmopsis pulmonis
Method in brief: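 MIC came from broth microdilution at 10^6 CFU/ml in Hayflick medium with 5% horse serum. Twofold dilutions ran from 0.4 to 100 µM, with phenol red read-out at 48 h. MBC came from plating after exposure (peptides 2 h, enrofloxacin 24 h) on solid medium at 37°C under anaerobic conditions. MBC was the concentration killing 99.9% of cells, with colonies read at 4 to 5 days.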

[2] = system: Mycoplasma pulmonis; assay: Antibacterial activity against 10^6 CFU/ml log-phase Mycoplasma pulmonis MpUR1.1 assessed as viable cell count at 0.4 uM after 24 hrs relative to control; type: functional, Mycoplasmopsis pulmonis
Method in brief: (§1)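 Time-kill on log-phase cells, about 10^6 CFU/ml in Hayflick broth, exposed to a single drug concentration at 37°C. Aliquots were taken at 1, 2 or 24 h, serially diluted and plated for viable counts. Counts were expressed as percent of the untreated culture. Values are the mean of two independent experiments.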

[3] = system: Mycoplasma pulmonis; assay: Antibacterial activity against 10^6 CFU/ml growth-phase Mycoplasma pulmonis MpUR1.1 assessed as viable cell count after 2 hrs relative to control; type: functional; conditions: Mycoplasmopsis pulmonis; method in brief: as §1
[4] = system: Mycoplasma pulmonis; assay: Antibacterial activity against 10^6 CFU/ml log-phase Mycoplasma pulmonis MpUR1.1 assessed as viable cell count at 0.4 uM after 1 hr relative to control; type: functional, Mycoplasmopsis pulmonis; method in brief: as §1
[5] = system: Mycoplasma pulmonis; assay: Antibacterial activity against 10^6 CFU/ml Mycoplasma pulmonis MpUR1.1 after 48 hrs; type: functional; conditions: Mycoplasmopsis pulmonis
Method in brief: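 Mycoplasmas seeded at 10^6 CFU/ml in Hayflick medium with 5% horse serum, with twofold serial drug dilutions (0.4 to 100 µM). Growth was followed by phenol red colour change. MIC was the lowest concentration giving complete growth inhibition at 48 h. Triplicate.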

[6] = system: Mycoplasma pulmonis; assay: Antibacterial activity against 10^6 CFU/ml Mycoplasma pulmonis MpUR1.1 assessed as viable cell count after 2 hrs; type: functional; conditions: Mycoplasmopsis pulmonis
Method in brief: (§2)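 For bactericidal testing, cells were exposed to peptides for 2 h or enrofloxacin for 24 h, then plated on solid medium at 37°C under anaerobic conditions. Colonies were read after 4 to 5 days. MBC was the lowest concentration killing 99.9% of cells. Triplicate.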

[7] = system: Mycoplasma pulmonis; assay: Antibacterial activity against 10^6 CFU/ml log-phase Mycoplasma pulmonis MpUR1.1 assessed as viable cell count at 6.25 uM after 1 hr relative to control; type: functional, Mycoplasmopsis pulmonis; method in brief: as §1
[8] = system: Mycoplasma pulmonis; assay: Antibacterial activity against 10^6 CFU/ml log-phase Mycoplasma pulmonis MpUR1.1 assessed as viable cell count at 6.25 uM after 24 hrs relative to control; type: functional, Mycoplasmopsis pulmonis; method in brief: as §1
[9] = system: Mycoplasma pulmonis; assay: Antibacterial activity against 10^6 CFU/ml Mycoplasma pulmonis MpUR1.1 assessed as viable cell count after 24 hrs; type: functional; conditions: Mycoplasmopsis pulmonis; method in brief: as §2
[10] = system: Mycoplasma pulmonis; assay: Antibacterial activity against 10^6 CFU/ml log-phase Mycoplasma pulmonis MpUR1.1 assessed as viable cell count at 3.12 uM after 24 hrs relative to control; type: functional, Mycoplasmopsis pulmonis; method in brief: as §1
[11] = system: Mycoplasma pulmonis; assay: Antibacterial activity against 10^6 CFU/ml log-phase Mycoplasma pulmonis MpUR1.1 assessed as viable cell count at 3.12 uM after 1 hr relative to control; type: functional, Mycoplasmopsis pulmonis; method in brief: as §1
[12] = system: Mycoplasma pulmonis; assay: Antibacterial activity against 10^6 CFU/ml log-phase Mycoplasma pulmonis MpUR1.1 assessed as viable cell count at 25 uM after 24 hrs relative to control; type: functional, Mycoplasmopsis pulmonis; method in brief: as §1
[13] = system: Mycoplasma pulmonis; assay: Antibacterial activity against 10^6 CFU/ml log-phase Mycoplasma pulmonis MpUR1.1 assessed as viable cell count at 25 uM after 1 hr relative to control; type: functional, Mycoplasmopsis pulmonis; method in brief: as §1

Structure (SMILES)	MIC [5]	Ratio [1]	Activity [2]	Activity [3]	Activity [4]	MBC [6]	Activity [7]	Activity [8]	MBC [9]	Activity [10]	Activity [11]	Activity [12]	Activity [13]
CC(=O)NC(C)(C)C(=O)N1CCC[C@H]1C(=O)NC(C)(C)C(=O)N[C@@H](C)C(=O)NC(C)(C)C(=O)N[C@@H](C)C(=O)N[C@@H](CCC(N)=O)C(=O)NC(C)(C)C(=O)N[C@H](C(=O)NC(C)(C)C(=O)NCC(=O)N[C@@H](CC(C)C)C(=O)NC(C)(C)C(=O)N1CCC[C@H]1C(=O)N[C@H](C(=O)NC(C)(C)C(=O)NC(C)(C)C(=O)N[C@@H](CCC(=O)O)C(=O)N[C@@H](CCC(N)=O)C(=O)N[C@H](CO)Cc1ccccc1)C(C)C)C(C)C [ALAMETHICIN]	12.3 µg/mL (≈ 6.26 µM)	2	–	Active	–	49.1 µg/mL (≈ 25 µM)	31%	0%	–	–	–	–	–
CC(C)CCCCCCCCC[C@@H]1CC(=O)N[C@@H](CCC(=O)O)C(=O)N[C@@H](CC(C)C)C(=O)N[C@H](CC(C)C)C(=O)N[C@@H](C(C)C)C(=O)N[C@@H](CC(=O)O)C(=O)N[C@H](CC(C)C)C(=O)N[C@@H](CC(C)C)C(=O)O1 [SURFACTIN] (EL[dL]VD[dL]L; linker N-C via X1)	25.9 µg/mL (≈ 25 µM)	2	–	Active	–	104 µg/mL (≈ 100 µM)	–	–	–	–	–	0.08%	43%

These reach a lower MIC [5]. Values come first.

MIC [5]	Structure (SMILES)	Ratio [1]	Activity [2]	Activity [3]	Activity [4]	MBC [6]	Activity [7]	Activity [8]	MBC [9]	Activity [10]	Activity [11]	Activity [12]	Activity [13]
0.26 µg/mL (≈ 0.396 µM)	CCCCCC[C@H]1OC(=O)CNC(=O)[C@H]([C@H](C)O)NC(=O)[C@H](CO)NC(=O)[C@H]([C@H](C)CC)NC(=O)[C@H](CC(C)C)N(C)C(=O)[C@@H]1C	31	0.05%	Active	68%	8.2 µg/mL (≈ 12.5 µM)	–	–	–	–	–	–	–
0.14 µg/mL (≈ 0.39 µM)	CCN1CCN(c2cc3c(cc2F)c(=O)c(C(=O)O)cn3C2CC2)CC1 [ENROFLOXACIN]	2	0.22%	Active	89%	–	–	–	0.29 µg/mL (≈ 0.807 µM)	–	–	–	–
3.6 µg/mL (≈ 3.15 µM)	CC(C)C[C@@H]1NC(=O)[C@H](CCCN)NC(=O)[C@H](C(C)C)NC(=O)[C@@H]2CCCN2C(=O)[C@@H](Cc2ccccc2)NC(=O)[C@H](CC(C)C)NC(=O)[C@H](CCCN)NC(=O)[C@H](C(C)C)NC(=O)[C@@H]2CCCN2C(=O)[C@@H](Cc2ccccc2)NC1=O [GRAMICIDIN S] (cyclo(L[dF]PV[Orn]L[dF]PV[Orn]))	2	–	Active	–	7.1 µg/mL (≈ 6.22 µM)	–	–	–	0.16%	98%	–	–

— ChEMBL document CHEMBL1142175, “Activities of antimicrobial peptides and synergy with enrofloxacin against Mycoplasma pulmonis” (2007)
